Experiments:
Assay type in all cases: functional, cell-based
[1] = Cytotoxicity against human H460 cells after 72 hrs by MTT assay; conditions: NCI-H460, 72 h
In short: (§1)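 Cells suspended in MEM medium, plated and incubated 24 h at 37 °C in 5% CO₂, then exposed to compounds at indicated final concentrations for 72 h. IC₅₀ from averages of three determinations, relative to DMSO vehicle control.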

[2] = system: HT-29; assay: Cytotoxicity against human HT-29 cells after 72 hrs by MTT assay; conditions: HT-29, 72 h; in short: as §1
[3] = Cytotoxicity against human MKN45 cells after 72 hrs by MTT assay; conditions: MKN-45, 72 h; in short: as §1
[4] = system: MDA-MB-231; assay: Cytotoxicity against human MDA-MB-231 cells after 72 hrs by MTT assay; conditions: MDA-MB-231, 72 h; in short: as §1

`CCN(CC)CCCNc1nc(-c2ccc(NC(=O)Nc3ccc(F)cc3)cc2)nc2c(Cl)c(Cl)sc12` gave an IC50 [1] of 0.45 µM, an IC50 [2] of 0.35 µM and an IC50 [3] of 1.7 µM. It also gave an IC50 [4] of 1.63 µM.

`CN(C)CCNc1nc(-c2ccc(NC(=O)Nc3ccccc3Cl)cc2)nc2c(Cl)c(Cl)sc12` showed an IC50 [1] of 0.44 µM, an IC50 [2] of 0.57 µM and an IC50 [3] of 1.17 µM. It also gave an IC50 [4] of 1.35 µM.

With `CCN(CC)CCNc1nc(-c2ccc(NC(=O)Nc3ccc(Cl)cc3)cc2)nc2ccsc12` the IC50 [1] was 0.19 µM, the IC50 [2] was 0.15 µM and the IC50 [3] was 0.37 µM. It also gave an IC50 [4] of 0.55 µM.

With `Cc1ccc(NC(=O)Nc2ccc(-c3nc(NCCCN(C)C)c4sc(Cl)c(Cl)c4n3)cc2)cc1` the IC50 [1] was 1.11 µM, the IC50 [2] was 1.32 µM and the IC50 [3] was 3.7 µM. The IC50 [4] was 4.98 µM.

In the case of `CN(C)CCCNc1nc(-c2ccc(NC(=O)Nc3ccccc3Cl)cc2)nc2ccsc12`, the IC50 [1] is reported as 0.43 µM, the IC50 [2] is reported as 0.39 µM and the IC50 [3] is reported as 0.69 µM. For the same compound, the IC50 [4] was 0.59 µM.

For `CN(C)CCNc1nc(-c2ccc(NC(=O)Nc3ccc(F)cc3)cc2)nc2c(Cl)c(Cl)sc12`, the IC50 [1] was 0.59 µM, the IC50 [2] was 0.89 µM and the IC50 [3] was 1.35 µM. For the same compound, the IC50 [4] was 1.24 µM.

For `CN(C)CCCNc1nc(-c2ccc(NC(=O)Nc3ccccc3Cl)cc2)nc2c(Cl)c(Cl)sc12`, the IC50 [1] was 0.49 µM, the IC50 [2] was 0.82 µM and the IC50 [3] was 1.33 µM. The IC50 [4] was 1.56 µM.

Work on `CCN(CC)CCNc1nc(-c2ccc(NC(=O)Nc3ccc(F)cc3)cc2)nc2c(Cl)c(Cl)sc12` yielded an IC50 [1] of 0.5 µM, an IC50 [2] of 0.65 µM and an IC50 [3] of 1.37 µM. It also gave an IC50 [4] of 1.13 µM.

With `CN(C)CCNc1nc(-c2ccc(NC(=O)Nc3ccccc3Cl)cc2)nc2ccsc12` the IC50 [1] was 0.23 µM, the IC50 [2] was 0.31 µM and the IC50 [3] was 0.85 µM. It also gave an IC50 [4] of 0.55 µM.

In the case of `CCN(CC)CCCNc1nc(-c2ccc(NC(=O)Nc3ccccc3F)cc2)nc2ccsc12`, the IC50 [1] is reported as 0.37 µM, the IC50 [2] is reported as 0.55 µM and the IC50 [3] is reported as 0.58 µM. For the same compound, the IC50 [4] was 0.86 µM.

`CS(=O)(=O)N1CCN(Cc2cc3nc(-c4cccc5[nH]ncc45)nc(N4CCOCC4)c3s2)CC1` [PICTILISIB] gave an IC50 [3] of 0.6 µM.

Work on `CCN(CC)CCCNc1nc(-c2ccc(NC(=O)Nc3ccccc3Cl)cc2)nc2ccsc12` yielded an IC50 [1] of 0.2 µM, an IC50 [2] of 0.34 µM and an IC50 [3] of 0.39 µM. For the same compound, the IC50 [4] was 0.5 µM.

For `CCN(CC)CCNc1nc(-c2ccc(NC(=O)Nc3ccccc3Cl)cc2)nc2ccsc12`, the IC50 [1] was 0.32 µM, the IC50 [2] was 0.62 µM and the IC50 [3] was 0.75 µM. It also gave an IC50 [4] of 0.68 µM.

In the case of `CN(C)CCCNc1nc(-c2ccc(NC(=O)Nc3ccc(Cl)cc3Cl)cc2)nc2ccsc12`, the IC50 [1] is reported as 1.02 µM, the IC50 [2] is reported as 1.86 µM and the IC50 [3] is reported as 2.27 µM. For the same compound, the IC50 [4] was 1.86 µM.

For `CCN(CC)CCCNc1nc(-c2ccc(NC(=O)Nc3ccc(Cl)cc3Cl)cc2)nc2c(Cl)c(Cl)sc12`, the IC50 [1] was 1.17 µM, the IC50 [2] was 1.23 µM and the IC50 [3] was 5.72 µM. It also gave an IC50 [4] of 3.94 µM.

In the case of `CCN(CC)CCNc1nc(-c2ccc(NC(=O)Nc3ccccc3Cl)cc2)nc2c(Cl)c(Cl)sc12`, the IC50 [1] is reported as 0.46 µM, the IC50 [2] is reported as 0.55 µM and the IC50 [3] is reported as 1.13 µM. It also gave an IC50 [4] of 1.41 µM.

In the case of `CCN(CC)CCCNc1nc(-c2ccc(NC(=O)Nc3ccc(F)cc3)cc2)nc2ccsc12`, the IC50 [1] is reported as 0.29 µM, the IC50 [2] is reported as 0.34 µM and the IC50 [3] is reported as 0.47 µM. For the same compound, the IC50 [4] was 0.53 µM.

`CCN(CC)CCNc1nc(-c2ccc(NC(=O)Nc3ccc(C)cc3)cc2)nc2c(Cl)c(Cl)sc12` showed an IC50 [1] of 0.84 µM, an IC50 [2] of 0.95 µM and an IC50 [3] of 1.45 µM. For the same compound, the IC50 [4] was 2.01 µM.

`CCN(CC)CCCNc1nc(-c2ccc(NC(=O)Nc3ccc(C)cc3)cc2)nc2ccsc12` showed an IC50 [1] of 1.24 µM, an IC50 [2] of 1.62 µM and an IC50 [3] of 1.76 µM. For the same compound, the IC50 [4] was 1.98 µM.

Work on `CCN(CC)CCCNc1nc(-c2ccc(NC(=O)Nc3ccccc3)cc2)nc2ccsc12` yielded an IC50 [1] of 0.68 µM, an IC50 [2] of 0.73 µM and an IC50 [3] of 0.98 µM. The IC50 [4] was 1.23 µM.

`CN(C)CCCNc1nc(-c2ccc(NC(=O)Nc3ccc(F)cc3)cc2)nc2c(Cl)c(Cl)sc12` showed an IC50 [1] of 0.65 µM, an IC50 [2] of 0.43 µM and an IC50 [3] of 1.12 µM. For the same compound, the IC50 [4] was 0.98 µM.

For `CN(C)CCCNc1nc(-c2ccc(NC(=O)Nc3ccc(Cl)cc3)cc2)nc2c(Cl)c(Cl)sc12`, the IC50 [1] was 0.23 µM, the IC50 [2] was 0.33 µM and the IC50 [3] was 1.53 µM. The IC50 [4] was 1.16 µM.

For `CN(C)CCCNc1nc(-c2ccc(NC(=O)Nc3ccccc3F)cc2)nc2ccsc12`, the IC50 [1] was 0.53 µM, the IC50 [2] was 0.47 µM and the IC50 [3] was 0.73 µM. It also gave an IC50 [4] of 0.66 µM.

In the case of `Cc1ccc(NC(=O)Nc2ccc(-c3nc(NCCN(C)C)c4sccc4n3)cc2)cc1`, the IC50 [1] is reported as 1.88 µM, the IC50 [2] is reported as 2.15 µM and the IC50 [3] is reported as 2.38 µM. For the same compound, the IC50 [4] was 2.18 µM.

`CCN(CC)CCNc1nc(-c2ccc(NC(=O)Nc3ccc(Cl)cc3Cl)cc2)nc2c(Cl)c(Cl)sc12` gave an IC50 [1] of 1.3 µM, an IC50 [2] of 1.14 µM and an IC50 [3] of 1.77 µM. It also gave an IC50 [4] of 1.92 µM.

`CCN(CC)CCCNc1nc(-c2ccc(NC(=O)Nc3ccccc3)cc2)nc2c(Cl)c(Cl)sc12` gave an IC50 [1] of 0.85 µM, an IC50 [2] of 0.82 µM and an IC50 [3] of 1.64 µM. For the same compound, the IC50 [4] was 1.78 µM.

`CN(C)CCNc1nc(-c2ccc(NC(=O)Nc3ccc(Cl)cc3)cc2)nc2c(Cl)c(Cl)sc12` gave an IC50 [1] of 0.3 µM, an IC50 [2] of 0.46 µM and an IC50 [3] of 0.91 µM. For the same compound, the IC50 [4] was 0.87 µM.

Compound `CCN(CC)CCCNc1nc(-c2ccc(NC(=O)Nc3ccc(C)cc3)cc2)nc2c(Cl)c(Cl)sc12` has an IC50 [1] of 1.24 µM, an IC50 [2] of 0.89 µM and an IC50 [3] of 3.32 µM. It also gave an IC50 [4] of 3.04 µM.

For `CN(C)CCNc1nc(-c2ccc(NC(=O)Nc3ccc(Cl)cc3Cl)cc2)nc2c(Cl)c(Cl)sc12`, the IC50 [1] was 1.52 µM, the IC50 [2] was 1.28 µM and the IC50 [3] was 3.46 µM. It also gave an IC50 [4] of 3.5 µM.

For `CN(C)CCCNc1nc(-c2ccc(NC(=O)Nc3ccc(Cl)cc3Cl)cc2)nc2c(Cl)c(Cl)sc12`, the IC50 [1] was 0.98 µM, the IC50 [2] was 1.32 µM and the IC50 [3] was 2.56 µM. The IC50 [4] was 3.49 µM.

For `CCN(CC)CCNc1nc(-c2ccc(NC(=O)Nc3ccc(Cl)cc3Cl)cc2)nc2ccsc12`, the IC50 [1] was 1.89 µM, the IC50 [2] was 1.94 µM and the IC50 [3] was 1.52 µM. For the same compound, the IC50 [4] was 2.48 µM.

Compound `CCN(CC)CCCNc1nc(-c2ccc(NC(=O)Nc3ccc(Cl)cc3)cc2)nc2c(Cl)c(Cl)sc12` has an IC50 [1] of 0.27 µM, an IC50 [2] of 0.25 µM and an IC50 [3] of 0.72 µM. The IC50 [4] was 0.66 µM.

`CN(C)CCNc1nc(-c2ccc(NC(=O)Nc3ccccc3F)cc2)nc2ccsc12` gave an IC50 [1] of 0.41 µM, an IC50 [2] of 0.51 µM and an IC50 [3] of 0.53 µM. The IC50 [4] was 0.6 µM.

Work on `CN(C)CCNc1nc(-c2ccc(NC(=O)Nc3ccc(Cl)cc3)cc2)nc2ccsc12` yielded an IC50 [1] of 0.13 µM, an IC50 [2] of 0.095 µM and an IC50 [3] of 0.25 µM. For the same compound, the IC50 [4] was 0.31 µM.

In the case of `CCN(CC)CCNc1nc(-c2ccc(NC(=O)Nc3ccc(Cl)cc3)cc2)nc2c(Cl)c(Cl)sc12`, the IC50 [1] is reported as 0.32 µM, the IC50 [2] is reported as 0.43 µM and the IC50 [3] is reported as 0.89 µM. It also gave an IC50 [4] of 0.75 µM.

With `CCN(CC)CCCNc1nc(-c2ccc(NC(=O)Nc3ccccc3Cl)cc2)nc2c(Cl)c(Cl)sc12` the IC50 [1] was 0.33 µM, the IC50 [2] was 0.41 µM and the IC50 [3] was 1.45 µM. It also gave an IC50 [4] of 0.97 µM.

`CCN(CC)CCNc1nc(-c2ccc(NC(=O)Nc3ccccc3F)cc2)nc2ccsc12` showed an IC50 [1] of 0.43 µM, an IC50 [2] of 0.61 µM and an IC50 [3] of 1.04 µM. For the same compound, the IC50 [4] was 0.58 µM.

`CN(C)CCNc1nc(-c2ccc(NC(=O)Nc3ccc(F)cc3)cc2)nc2ccsc12` showed an IC50 [1] of 0.39 µM, an IC50 [2] of 0.35 µM and an IC50 [3] of 0.33 µM. For the same compound, the IC50 [4] was 0.54 µM.

In the case of `CN(C)CCNc1nc(-c2ccc(NC(=O)Nc3ccccc3)cc2)nc2ccsc12`, the IC50 [1] is reported as 0.64 µM, the IC50 [2] is reported as 0.62 µM and the IC50 [3] is reported as 1.12 µM. The IC50 [4] was 1.31 µM.

With `CN(C)CCNc1nc(-c2ccc(NC(=O)Nc3ccc(Cl)cc3Cl)cc2)nc2ccsc12` the IC50 [1] was 1.65 µM, the IC50 [2] was 1.32 µM and the IC50 [3] was 2.36 µM. For the same compound, the IC50 [4] was 2.45 µM.

From ChEMBL document CHEMBL3352345, “Design, synthesis and biological evaluation of novel thieno[3,2-d]pyrimidine derivatives containing diaryl urea moiety as potent antitumor agents” (Eur J Med Chem, 2014)
